Compounds with a hit are over-represented: about 2.5% of the library has one in this group of screens.
MEKK2 WT-MEK5: raises or lowers MEK5 binding to wildtype human MEKK2 PB1 domain; AID 1531; binding response (% of control), % at 10 µM; actives 1.1% (n = 290,000); Q9Y2U5; bead flow cytometry, Alexa488-MEK5 binding to MEKK2 WT; actives lie on both sides; in the data active = binding response below about 67% or above about 130%
ABCB1 block: human ABCB1 inhibition, ABCG2 as counter-screen | P08183 | CCRF-Adr cells, JC-1 efflux, flow cytometry | inhibition, % at 6.6 µM | actives 0.067% (n = 190,000) | AID 1326; in the data active = inhibition above about 40%;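 also: 0% = vehicle and 100% = reference inhibitor; higher value means more JC-1 retained so stronger ABCB1 efflux block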
MEKK3 PB1 HTS: modulators (inhibitors or enhancers) of MEK5 binding to human MEKK3 PB1 domain | binding response (% of control), % at 10 µM | Q99759 | bead-based flow cytometry, Alexa488-MEK5 binding to MEKK3; actives lie on both sides; 0 = blocked by unlabeled MEK5, 100 = vehicle | actives 1.4% (n = 290,000);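 active = binding response more than 3 SD above or below the average of its plate-row segment, actives on both sides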;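 also: Alexa488 bead fluorescence after subtracting the streptavidin-only scavenger bead signal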
MEKK2mut PB1 HTS: signal of MEK5 binding to mutant human MEKK2 PB1 domain; bead flow cytometry, Alexa488-MEK5 binding to MEKK2 mutant; actives 0.35% (n = 290,000); percent response, % at 10 µM; in the data active = percent response above about 24%, passing the limit was not always enough
Efflux pump mplx: blocks antifungal efflux pumps in multiplex yeast assay. S. cerevisiae Candida pump triplex, Nile Red efflux. inhibition, % at 10 µM. actives 0.44% (n = 330,000). AID 485275;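 active = plate passing quality check with inhibition over a set limit, or well fluorescence over plate mean plus 4 SD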;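 also: Nile Red retained in pooled yeast measured as flow cytometry median fluorescence; 0% = buffer negative control and 100% = Enniatin B positive control; higher means more Nile Red kept so more efflux inhibition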
ABCG2 block: inhibitors of human ABCG2 transporter, ABCB1 counter-screen; Q9UNQ0; IgMXP3 cells, JC-1 efflux, flow cytometry; inhibition, % at 6.6 µM; actives 0.1% (n = 190,000);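 active = inhibition above 80%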;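 also: 0% = DMSO and 100% = nicardipine control wells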
Target sequence (Q9UNQ0 whole entry, looked up): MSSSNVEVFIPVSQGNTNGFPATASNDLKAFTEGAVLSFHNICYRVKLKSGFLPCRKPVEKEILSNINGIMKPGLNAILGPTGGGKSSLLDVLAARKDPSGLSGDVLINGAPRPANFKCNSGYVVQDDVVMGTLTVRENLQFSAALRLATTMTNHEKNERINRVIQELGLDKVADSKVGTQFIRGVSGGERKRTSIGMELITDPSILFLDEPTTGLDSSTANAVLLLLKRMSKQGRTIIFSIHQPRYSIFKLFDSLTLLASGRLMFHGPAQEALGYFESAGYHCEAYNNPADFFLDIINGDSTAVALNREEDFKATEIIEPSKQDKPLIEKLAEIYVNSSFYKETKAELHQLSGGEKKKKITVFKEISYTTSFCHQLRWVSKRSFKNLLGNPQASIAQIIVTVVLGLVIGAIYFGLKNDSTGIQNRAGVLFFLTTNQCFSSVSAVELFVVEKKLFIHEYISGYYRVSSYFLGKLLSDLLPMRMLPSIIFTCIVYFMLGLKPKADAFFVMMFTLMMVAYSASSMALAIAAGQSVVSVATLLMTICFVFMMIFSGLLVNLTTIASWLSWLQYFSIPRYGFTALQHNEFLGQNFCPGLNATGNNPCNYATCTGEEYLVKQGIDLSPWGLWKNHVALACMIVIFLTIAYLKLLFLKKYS
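System: two drug-resistant human cell lines, ABCG2 and ABCB1; controls: nicardipine high and DMSO low controls; times: 10 min exposure at 25 °C with rotation, no wash; detection: flow cytometry of retained JC-1 fluorescence; read-out basis: percent efflux inhibition, scaled nicardipine 100% to DMSO 0%; doses: one concentration, 6.6 µM final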
Yeast cmpd fluor: compound fluorescence in yeast efflux pump counter-screen | fluorescence ratio to DMSO, % at 10 µM | AID 588517 | actives 4% (n = 1,700) | S. cerevisiae AD/pABC3, flow cytometry | shares compounds with Efflux pump mplx;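 active = fluorescence ratio to DMSO above its plate's cutoff, the plate mean ratio plus 5 SD, cut at about 210% in these data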;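 also: unstained yeast with no Nile Red so the signal is compound autofluorescence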
CaMdr1 efflux inh: blocks the Candida albicans Mdr1 efflux pump in yeast; actives 1% (n = 1,700); S. cerevisiae AD/CaMDR1, Nile Red efflux, flow cytometry; inhibition, % at 10 µM; shares compounds with Efflux pump mplx; in the data active = inhibition above about 26%;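 also: 0% = DMSO vehicle and 100% = reference inhibitor; higher means more Nile Red retained so more efflux inhibition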
CaCdr2 efflux inh: blocks the Candida albicans Cdr2 efflux pump in yeast; AID 588520; shares compounds with Efflux pump mplx; Nile Red retention ratio vs DMSO, % at 10 µM; actives 4% (n = 1,700); S. cerevisiae AD/CaCDR2, Nile Red retention, flow cytometry; in the data active = Nile Red retention ratio vs DMSO above about 190%;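 also: higher ratio means more blocking of Cdr2 efflux of the dye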
CaCdr1 efflux inh: Candida Cdr1 efflux pump inhibition. shares compounds with Efflux pump mplx. S. cerevisiae AD/CaCDR1, Nile Red efflux, flow cytometry. inhibition, % at 10 µM. actives 1% (n = 1,700);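 active = inhibition above the screen-wide mean plus twice its standard deviation, cut at about 32% in these data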
Active calls of the source: *; / = not tested or not shown; + = active, no number.

SMILES	MEKK2 WT-MEK5	ABCB1 block	MEKK3 PB1 HTS	MEKK2mut PB1 HTS	Efflux pump mplx	ABCG2 block	Yeast cmpd fluor	CaMdr1 efflux inh	CaCdr2 efflux inh	CaCdr1 efflux inh
CCc1ccc(-n2c(SCC(=O)Nc3ccc(C(=O)O)cc3)nnc2-c2ccncc2)cc1	99	/	100	2	0	/	/	/	/	/
O=C(O)C1CC=CCC1C(=O)Nc1ccc(N2CCN(Cc3ccccc3)CC2)cc1 (centres undefined)	92	0	96	-1	11*	0	92	0	95	0
Cc1cc(C(=O)NNS(=O)(=O)c2ccc(C(C)(C)C)cc2)nn1C(C)(C)C	95	/	95	-3	0.6*	/	101	0	108	0
O=C(CCC(=O)OCCCC(F)(F)C(F)(F)F)NC1CCCCC1	106	2	108	5	1.4*	12	81	0	91	0
Cc1ccccc1CN1CCN(C(=O)CC(C)C)CC1	100	/	99	1	0	/	/	/	/	/
CC(C)OCCCNC(=O)C(NS(=O)(=O)c1ccc2c(c1)c(=O)n(C)c(=O)n2C)c1ccccc1 (centres undefined)	91	0	103	-3	0	1	/	/	/	/
O=c1[nH]c(C2CCN(S(=O)(=O)c3ccccc3C(F)(F)F)CC2)nc2c1nnn2Cc1cccc(F)c1	96	/	99	-3	3.1*	/	100	0	114	0
COc1ccc(F)cc1C(=O)C1CCCN(C(=O)c2cccc(N(C)C)c2)C1 (centres undefined)	101	2	100	10	0	7	/	/	/	/
COc1cc(OC)c2c(-c3ccccc3)cc(=O)oc2c1C(CCN1CCOCC1)c1ccc(N(C)C)cc1 (centres undefined)	/	/	/	/	1	/	/	/	/	/
COc1ccc(S(=O)(=O)NC(C)C(=O)O)cc1 (centres undefined)	102	1	104	2	0	6	/	/	/	/
Cn1cccc1/C=C1\SC(=S)N(NC(=O)c2ccc(F)cc2)C1=O	84	/	97	-11	0	/	92	0	87	0
O=C(NCCCNC(=O)c1ccc(-c2cccc(Cl)c2)o1)c1cnccn1	90	/	95	-8	0	/	/	/	/	/
O=C(COc1ccc(-c2ccccc2)cc1)NNC(=O)Nc1ccc(F)cc1F	100	/	101	2	3.0*	/	109	0	110	0
Cc1c(NC(=O)c2cccs2)cccc1[N+](=O)[O-]	104	0	82	4	0	15	/	/	/	/
Cc1ccccc1OCCC(=O)OCC(=O)c1c(N)n(CC(C)C)c(=O)n(C)c1=O	99	/	101	-1	6.2*	/	99	0	96	0
O=C(Nc1cccc2ccccc12)c1cn(-c2ccccc2)nc1-c1cccs1	104	0	101	4	9.0*	3	104	0	103	0
CCOC(=O)C1(C(F)(F)F)N=C(c2cccnc2)OC(N2CCCCC2)=N1 (centres undefined)	106	1	104	1	5.5*	9	104	0	116	0
COc1ccc(-n2c(Cc3cccn3C)nnc2SCC(=O)Nc2ccc(C)cc2)cc1	80	2	81	-8	0	18	/	/	/	/
Cc1onc(-c2c(Cl)cccc2Cl)c1COC(=O)c1ccc(Cl)cc1	90	/	91	-14	0	/	/	/	/	/
CCOC(=O)c1c(NC(=O)c2ccn(CC)n2)sc2c1CCC2	95	/	97	-7	0.4*	/	98	0	98	0
Cc1ccc(Cn2ccc(-c3cnc(-c4ccccc4)s3)n2)cc1	107	0	103	2	0	1	/	/	/	/
Cc1ccc(S(=O)(=O)Nc2cc(-c3ccccc3)nn2C)cc1	103	/	103	4	0.5*	/	97	0	98	0
O=C(NCCCN1CCOCC1)C1Cc2c(ccc3ccccc23)O1 (centres undefined)	105	0	115	0	0	0	/	/	/	/
Oc1ccc(C=NC2CCCCC2)c(O)c1	89	0	101	-11	0	-3	/	/	/	/
O=C(NC1CCCc2ccccc21)c1cccc(S(=O)(=O)N2CCN(c3ccccc3)CC2)c1 (centres undefined)	98	1	96	-3	1.9*	1	113	0	114	0
SMILES	MEKK2 WT-MEK5	ABCB1 block	MEKK3 PB1 HTS	MEKK2mut PB1 HTS	Efflux pump mplx	ABCG2 block	Yeast cmpd fluor	CaMdr1 efflux inh	CaCdr2 efflux inh	CaCdr1 efflux inh
CC(Oc1ccc(Br)cc1)C(=O)Nc1nnc(C2CC2)s1 (centres undefined)	/	/	/	/	0	/	99	0	109	0
CCN(CC)c1cccc(OCC(=O)N(C)CCC#N)c1	/	0	89	73*	2.1*	1	202	1	142	1
CNc1nc2ccccc2n1/N=C/c1cccc(OC)c1OC	108	1	103	9	0	2	/	/	/	/
O=S(=O)(c1cccc2nonc12)N1CCN(c2ccccc2F)CC1	99	1	102	2	1.1*	4	98	0	101	0
COc1ccc(C2=CC(=O)C[C@H](c3ccc(F)cc3)C2)c(OC)c1	/	/	/	/	0	/	/	/	/	/
Cc1cc(NS(=O)(=O)c2ccc(NC(=O)CCN3C(=O)c4ccccc4C3=O)cc2)no1	100	0	98	2	0.9*	0	99	0	99	0
O=C(COc1ccc(Br)cc1)Nc1nnc(C2CC2)s1	/	/	/	/	0	/	116	0	93	0
Cc1nn(C)c(C(=O)NCc2ccc(Cl)cc2)c1Cl	107	0	110	0	0	4	/	/	/	/
O=C(O)c1cccc(CN2C(=O)CSC2=O)c1	103	0	104	5	0.9*	0	84	0	87	0
O=S(=O)(NCc1cccnc1)c1ccccc1	103	-1	104	6	0	0	/	/	/	/
Cn1nc(-c2ccccc2)c2ncc(C(F)(F)F)cc21	98	0	97	-3	0	7	/	/	/	/
CCN(CC)c1ccc(Nc2nc(N3CCOCC3)c3ccccc3n2)cc1	120	0	102	4	0	1	/	/	/	/
O=C(CCC1CCCCC1)NNC(=O)NC12CC3CC(CC(C3)C1)C2	95	1	95	0	0.7*	5	98	0	87	0
O=C(Nc1ccc(O)cc1C(=O)O)c1ccc(NC(=O)c2ccco2)cc1	/	/	/	/	0	/	107	0	95	0
COC(=O)C(Cc1ccc(OC(=O)c2ccc(C)cc2)cc1)N1Cc2ccccc2C1=O (centres undefined)	93	0	102	6	0	0	/	/	/	/
COc1ccc(N2CCN(Cc3nc4c(c(=O)[nH]c(=O)n4C)n3CCCc3ccccc3)CC2)cc1	100	2	100	2	14*	0	108	0	114	0

Assay outcomes (PubChem BioAssay)
